ChEMBL document CHEMBL1649378, “Synthesis and biological evaluation of new derivatives of 2-substituted 4-hydroxybutanamides as GABA uptake inhibitors” (Eur J Med Chem, 2011)

Columns and labels:
[1] = biological target: Sodium- and chloride-dependent GABA transporter 1 (Mus musculus) (UniProt P31648); assay: Inhibition of NO711 binding to mouse GAT1 by MS-binding assay; design: inhibition: concentration or dose not given beside the values; conditions: for inhibition: concentration not given here
Summary of the method: (§1)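 Binding assay on murine GAT1 with unlabelled NO711 as marker, quantified by LC-MS/MS on a triple quadrupole instrument. Compounds were first screened at 100 μM. Those cutting NO711 binding by at least 50% were rated active and then given pKi values.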

[2] = biological target: Sodium- and chloride-dependent GABA transporter 1 (Mus musculus) (UniProt P31648); assay: Inhibition of [3H]GABA uptake at GAT1 expressed in HEK cells; design: inhibition: concentration or dose not given beside the values; conditions: HEK293; for inhibition: concentration not given here
[3] = tested on: Sodium- and chloride-dependent GABA transporter 2 (Mus musculus); assay: Inhibition of [3H]GABA uptake at GAT2 expressed in HEK cells; design: inhibition: concentration or dose not given beside the values; conditions: HEK293; for inhibition: concentration not given here
[4] = biological target: Sodium- and chloride-dependent GABA transporter 1 (Mus musculus) (UniProt P31648); assay: Remaining NO711 binding to mouse GAT1 by MS-binding assay
[5] = tested on: Sodium- and chloride-dependent GABA transporter 3 (Mus musculus); assay: Inhibition of [3H]GABA uptake at GAT3 expressed in HEK cells at 100 uM; conditions: HEK293
[6] = tested on: Sodium- and chloride-dependent GABA transporter 2 (Mus musculus); assay: Inhibition of [3H]GABA uptake at GAT2 expressed in HEK cells at 100 uM; conditions: HEK293
[7] = biological target: Sodium- and chloride-dependent GABA transporter 1 (Mus musculus) (UniProt P31648); assay: Inhibition of [3H]GABA uptake at GAT1 expressed in HEK cells at 100 uM; conditions: HEK293
HEK293 = assay: Inhibition of [3H]GABA uptake at GAT4 expressed in HEK cells at 100 uM; type: cell-based
Summary of the method: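 [³H]GABA uptake measured in HEK cells stably transfected with the individual murine GABA transporter subtypes GAT1–GAT4. Compounds were first screened at 100 μM, and results are given as % remaining GABA uptake (means). Those cutting uptake by at least 50% were rated active and then given pIC50 values.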

[8] = biological target: Sodium- and chloride-dependent GABA transporter 1 (Mus musculus) (UniProt P31648); assay: Inhibition of NO711 binding to mouse GAT1 at 100 uM by MS-binding assay; summary of the method: as §1

Row | inhibition [2] [%] | inhibition [3] [%] | pIC50 [2] | pIC50 [3] | remaining binding [4] [%] | SMILES | further results
1 |  |  | 4.88 | 4.56 |  | O=C(NCc1ccc(Cl)cc1)C(CCO)N1CCN(C(c2ccccc2)c2ccccc2)CC1 (racemic) | pKi [1]: 4.33
2 |  |  |  |  | 98 | NC(=O)C(CCO)N1CCN(C(c2ccccc2)c2ccccc2)CC1 (racemic) | inhibition [5]: 83%
3 |  |  |  |  | 61 | Cc1ccc(CNC(=O)C(CCO)N2CCN(C(c3ccccc3)c3ccccc3)CC2)cc1 (racemic) | 
4 |  |  | 4.84 |  |  | O=C(NCc1ccc(F)cc1)C(CCO)N1CCN(C(c2ccccc2)c2ccccc2)CC1 (racemic) | pKi [1]: 4.82; inhibition [6]: 52%
5 |  |  | 4.66 | 4.47 |  | O=C(NCc1ccccc1)C(CCO)N1CCN(C(c2ccccc2)c2ccccc2)CC1 (racemic) | inhibition (HEK293): 54%; pKi [1]: 4.96; inhibition [5]: 46%
6 |  |  | 4.48 | 4.33 |  | O=C(NCc1ccccc1F)C(CCO)N1CCN(C(c2ccccc2)c2ccccc2)CC1 (racemic) | inhibition [8]: 55%

More lines, now with the values behind:

Row | SMILES | inhibition [2] [%] | inhibition [3] [%] | pIC50 [2] | pIC50 [3] | remaining binding [4] [%] | further results
7 | O=C(NCc1ccccc1)C(CCO)N1CCC(Cc2ccccc2)CC1 (racemic) | 75 | 49 |  |  |  | inhibition [1]: 86%
8 | NC(=O)C(CCO)N1CCNCC1 (racemic) | 84 | 110 |  |  |  | 
9 | COc1ccc(CNC(=O)C(CCO)N2CCN(C(c3ccccc3)c3ccccc3)CC2)cc1 (racemic) |  |  |  |  |  | inhibition [6]: 78%; inhibition [5]: 61%
10 | O=C(NCc1ccccc1Cl)C(CCO)N1CCN(C(c2ccccc2)c2ccccc2)CC1 (racemic) |  |  |  |  |  | inhibition [7]: 83%; inhibition [6]: 72%; inhibition [5]: 73%
11 | O=C(NCc1ccc(F)cc1)C(CCO)N1CCN(C(c2ccc(F)cc2)c2ccc(F)cc2)CC1 (racemic) |  |  | 4.03 | 4.13 | 75 | 
12 | O=C(NCCc1ccccc1)C(CCO)N1CCN(C(c2ccccc2)c2ccccc2)CC1 (racemic) |  |  |  |  |  | inhibition [6]: 93%; inhibition [5]: 80%
13 | O=C(NCc1ccc(Cl)cc1)C(CCO)N1CCN(C(c2ccc(F)cc2)c2ccc(F)cc2)CC1 (racemic) |  |  | 4.14 | 4.35 | 102 | 
14 | O=C(NCc1ccc(Cl)cc1)C(CCO)N1CCNCC1 (racemic) | 79 | 98 |  |  |  | 
15 | O=C(NCc1ccccc1)C(CCO)N1CCOCC1 (racemic) | 113 | 98 |  |  |  | inhibition [1]: 95%
16 | NC(=O)C(CCO)N1CCN(C(c2ccc(F)cc2)c2ccc(F)cc2)CC1 (racemic) | 66 | 84 |  |  |  | inhibition [1]: 106%
17 | O=C(NCc1ccccc1F)C(CCO)N1CCN(C(c2ccc(F)cc2)c2ccc(F)cc2)CC1 (racemic) | 97 | 65 |  |  | 92 | 
18 | Cc1ccc(CNC(=O)C(CCO)N2CCN(C(c3ccc(F)cc3)c3ccc(F)cc3)CC2)cc1 (racemic) |  |  | 4.23 | 4.44 | 92 | 
19 | O=C(NCCc1ccccc1)C(CCO)N1CCN(C(c2ccc(F)cc2)c2ccc(F)cc2)CC1 (racemic) | 69 |  |  | 4.43 |  | inhibition [1]: 98%
20 | O=C(NCc1ccccc1)C(CCO)N1CCNCC1 (racemic) | 63 | 98 |  |  |  | inhibition [1]: 76%
21 | O=C(NCc1ccccc1)C(CCO)N1CCN(C(c2ccc(F)cc2)c2ccc(F)cc2)CC1 (racemic) |  |  | 4.19 | 4.33 | 63 | 
22 | COc1ccc(CNC(=O)C(CCO)N2CCN(C(c3ccc(F)cc3)c3ccc(F)cc3)CC2)cc1 (racemic) | 93 | 65 |  |  |  | inhibition [1]: 101%
23 | O=C(NCc1ccccc1Cl)C(CCO)N1CCN(C(c2ccc(F)cc2)c2ccc(F)cc2)CC1 (racemic) |  |  | 4.2 | 4.17 | 93 | 
